According to ChEMBL document CHEMBL2440065, “Identification of a novel benzoxazolone derivative as a selective, orally active 18 kDa translocator protein (TSPO) ligand” (J Med Chem, 2013):
Converted amounts (≈) assume the structure as drawn. The source made the active and inactive calls. The calls are words filed in the database; no cut-off is given here.

What was measured:
Rattus norvegicus [1] = species on record: Rattus norvegicus; test: Displacement of [3H]flumazenil from Sprague-Dawley rat cerebral cortex CBR at 10 uM after 1 hr by liquid scintillation counting analysis; assay type: tissue-based
Rattus norvegicus [2] = species on record: Rattus norvegicus; test: Displacement of [3H]batrachotoxin from rat brain sodium channel site 2 at 10 uM relative to control; assay type: tissue-based
Rattus norvegicus [3] = test: Anxiolytic-like activity in Sprague-Dawley rat vogel conflict model at 3 mg/kg, po after 1 hr; assay type: functional, organism-based; set-up: dose 3 mg/kg
[4] = Solubility of the compound at pH 2.5 by HPLC analysis; assay type: physicochemical; conditions: buffer
Summary of the method: (§1)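 Compound (1 mg) shaken in 0.4 mL buffered solution at pH 7.4 or pH 2.5, then centrifuged; dissolved compound in the supernatant quantified by HPLC.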

[5] = Solubility of the compound at pH 7.4 by HPLC analysis; assay type: physicochemical; conditions: buffer; summary of the method: as §1
[6] = Metabolic stability in rat liver S9 fraction assessed as compound remaining at 1 uM after 30 mins in presence of NADPH; assay type: ADME, subcellular; conditions: read-out: Stability
Translocator protein = Translocator protein (Rattus norvegicus, UniProt P16257); test: Displacement of [3H]PK11195 from Sprague-Dawley rat kidney TSPO after 1 hr by liquid scintillation counting analysis
Sequence of Translocator protein (P16257 whole entry, looked up): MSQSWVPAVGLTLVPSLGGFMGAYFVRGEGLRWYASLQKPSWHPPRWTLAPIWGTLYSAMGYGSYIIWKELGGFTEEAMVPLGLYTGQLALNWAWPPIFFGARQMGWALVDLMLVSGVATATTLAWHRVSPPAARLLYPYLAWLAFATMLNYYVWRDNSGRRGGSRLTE

[7] = Displacement of [3H]batrachotoxin from rat brain sodium channel site 2; assay type: tissue-based
[8] = Solubility of the compound at pH 6.8; assay type: physicochemical; conditions: buffer
Summary of the method: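 Solubility measured in pH 6.8 buffer containing bile acids; compound tested as free base and as HCl salt.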

CYP2C19 = CYP2C19 (Homo sapiens, UniProt P33261); test: Inhibition of CYP2C19 (unknown origin) at 1 uM; assay type: ADME
Sequence of CYP2C19 (P33261 whole entry): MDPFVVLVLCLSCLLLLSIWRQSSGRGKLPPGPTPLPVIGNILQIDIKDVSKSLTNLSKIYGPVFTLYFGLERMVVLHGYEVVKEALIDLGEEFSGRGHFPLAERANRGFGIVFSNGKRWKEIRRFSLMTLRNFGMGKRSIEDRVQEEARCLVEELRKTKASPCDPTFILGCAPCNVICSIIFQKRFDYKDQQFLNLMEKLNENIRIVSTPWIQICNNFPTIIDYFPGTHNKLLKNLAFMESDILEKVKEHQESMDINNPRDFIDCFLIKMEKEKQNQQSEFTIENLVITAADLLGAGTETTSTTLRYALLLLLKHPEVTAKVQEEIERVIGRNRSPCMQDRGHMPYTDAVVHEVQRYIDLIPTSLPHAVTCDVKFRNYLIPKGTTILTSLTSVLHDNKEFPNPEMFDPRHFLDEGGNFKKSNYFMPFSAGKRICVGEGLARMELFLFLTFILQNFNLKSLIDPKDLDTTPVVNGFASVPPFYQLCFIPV

CN(C(=O)Cn1c(=O)oc2ccc(-c3ccc(OC(F)(F)F)cc3)cc21)c1cccnc1 [listing 1 of 2 here]
inhibition (Rattus norvegicus [1]): 0% | inhibition (Rattus norvegicus [2]): 108% | Activity (Rattus norvegicus [3]): Active

CN(C(=O)Cn1c(=O)oc2ccc(-c3ccccc3)cc21)c1ccccc1
solubility [4]: 1 µg/mL (≈ 2.79 µM)

COc1ccc(N(C)C(=O)Cn2c(=O)oc3ccc(-c4ccncc4)cc32)cc1
solubility [5]: < 1 µg/mL | remaining at 0.5 h, 1 µM [6]: 47% | inhibition (Rattus norvegicus [1]): 2% | Ki (Translocator protein): 17 nM | solubility [4]: 130 µg/mL (≈ 334 µM)

CN(C(=O)Cn1c(=O)oc2ccc(-c3ccncc3)cc21)c1ccc(OC(F)(F)F)cc1
Ki (Translocator protein): 23 nM

CN(C(=O)Cn1c(=O)oc2ccc(-c3ccc(C(F)(F)F)cc3)cc21)c1cccnc1
solubility [5]: < 1 µg/mL | remaining at 0.5 h, 1 µM [6]: 24% | inhibition (Rattus norvegicus [1]): 6% | Ki (Translocator protein): 9.8 nM | solubility [4]: < 1 µg/mL

CN(C(=O)Cn1c(=O)oc2ccc(-c3ccc(OC(F)(F)F)cc3)cc21)c1cccnc1 [listing 2 of 2 here]
solubility [5]: < 1 µg/mL | remaining at 0.5 h, 1 µM [6]: 32% | Ki (Translocator protein): 4.9 nM | IC50 [7]: 700 nM | solubility [8]: 20 µg/mL (≈ 45.1 µM) | solubility [4]: 4 µg/mL (≈ 9.02 µM)

CCN(C(=O)Cn1c(=O)oc2ccc(-c3cccnc3)cc21)c1ccccc1
remaining at 0.5 h, 1 µM [6]: 0% | inhibition (Rattus norvegicus [1]): 21% | Ki (Translocator protein): 4.4 nM

CCN(C(=O)Cn1c(=O)oc2ccc(-c3ccncc3)cc21)c1ccccc1
inhibition at 1 µM (CYP2C19): 71% | solubility [5]: 2 µg/mL (≈ 5.36 µM) | remaining at 0.5 h, 1 µM [6]: 24% | inhibition (Rattus norvegicus [1]): 5% | Ki (Translocator protein): 3 nM | solubility [4]: 860 µg/mL (≈ 2300 µM)

COc1ccc(N(C)C(=O)Cn2c(=O)oc3ccc(-c4cccnc4)cc32)cc1
remaining at 0.5 h, 1 µM [6]: 9% | inhibition (Rattus norvegicus [1]): 0% | Ki (Translocator protein): 19 nM

CN(C(=O)Cn1c(=O)oc2ccc(-c3ccc(C(F)(F)F)cc3)cc21)c1ccccc1
solubility [5]: < 1 µg/mL | solubility [4]: < 1 µg/mL

CN(C(=O)Cn1c(=O)oc2ccc(-c3ccc(OC(F)(F)F)cc3)cc21)c1ccccc1
solubility [5]: < 1 µg/mL | solubility [4]: < 1 µg/mL

CN(C(=O)Cn1c(=O)oc2ccc(-c3cccnc3)cc21)c1ccc(OC(F)(F)F)cc1
inhibition (Rattus norvegicus [1]): 0% | Ki (Translocator protein): 26 nM | IC50 [7]: > 1000 nM

CN(C(=O)Cn1c(=O)oc2ccc(-c3ccccc3)cc21)c1cccnc1
IC50 [7]: > 1000 nM | solubility [4]: 180 µg/mL (≈ 501 µM)

CN(C(=O)Cn1c(=O)oc2ccc(-c3ccncc3)cc21)c1ccccc1
solubility [5]: 1 µg/mL (≈ 2.78 µM) | solubility [4]: 730 µg/mL (≈ 2030 µM)

CN(C(=O)Cn1c(=O)oc2ccc(-c3cccnc3)cc21)c1ccccc1
solubility [5]: 5 µg/mL (≈ 13.9 µM)

CN(C(=O)Cn1c(=O)oc2ccc(-c3ccccc3)cc21)c1ccccn1
solubility [5]: 1 µg/mL (≈ 2.78 µM) | solubility [4]: 3 µg/mL (≈ 8.35 µM)

CN(C(=O)Cn1c(=O)oc2ccc(-c3ccncc3)cc21)c1ccc(C(F)(F)F)cc1
inhibition at 1 µM (CYP2C19): 73% | solubility [5]: 3 µg/mL (≈ 7.02 µM) | remaining at 0.5 h, 1 µM [6]: 35% | inhibition (Rattus norvegicus [1]): 0% | Ki (Translocator protein): 6.6 nM | solubility [4]: > 1000 µg/mL
